Reference: PubChem BioAssay AID573 (SRMLSC, 2007)
In all, about 65,000 compounds went through this assay and about 1,400 (2.2%) were called active.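 The calls were made as follows: active = growth inhibition at or above a cutoff equal to the mean over every tested compound plus 3 SD (cut at about 60% in these data); inactive = the rest.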 Only a selection was taken, and actives are over-represented in it overall.

Experiment: growth inhibitors of E. coli tolC mutant, primary screen, strain BW25113 ΔtolC::kan, 384-well (AID 573)
Conditions: OD615, hits give high values, screened at 10 µM (by protocol)
Summary of the method: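 Signal: optical density read at 615 nm; Assay system: E. coli ΔtolC::kan strain BW25113; Times: 20 h incubation with compound, 37 °C; Dosing: 10 µM final, single dose.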

Growth inhibition, active:
CC1CCCN(c2ccc(C(=O)NCCc3ccccc3)cn2)C1 (configuration not stated) 61.4%
Clc1cccc(-c2nc3nc4ccccc4nc3n2Cc2ccco2)c1 68%
CC(=O)c1c(C)n([O-])c2ccccc2[n+]1=O 97.5%
CC1CCCCN1S(=O)(=O)c1ccc(C(=O)Nc2nnc(-c3cccs3)o2)cc1 (configuration not stated) 99.1%
Cc1nc2c(C(=O)NCc3ccc4c(c3)OCO4)c[nH]n2c(=O)c1Cc1ccccc1F 100%
CCCOc1ccc2c3c(c(=O)oc2c1OCCC)CCC3 73%
CC1=CC(C)(C)N(C(=O)CSc2nnc(-c3ccccc3)o2)c2ccc(C)cc21 65.4%
CCOC(=O)C1C(=O)C=C(c2ccc(OC)cc2)CC1c1ccco1 (configuration not stated) 85.4%
C=CCn1c(SCC(=O)Nc2nc3ccccc3s2)nnc1-c1ccccc1O 87.9%
O=C(Nc1nnc(-c2ccc(Cl)cc2)o1)c1ccccc1Br 100%
Cc1nc2nc(COc3ccccc3)[nH]n2c(=O)c1Cc1ccccc1 100%
Cc1ccc(C2(c3ccc(C)cc3)NC(=O)N(Cc3c(C)noc3C)C2=O)cc1 94.9%

Growth inhibition, inactive:
CCOc1ccc(CC(=O)Nc2ccc(S(=O)(=O)Nc3cc(C)on3)cc2)cc1OCC 4.16%
CCCCCCn1c(SCC(=O)c2ccccc2)nc2c1c(=O)[nH]c(=O)n2C 14.9%
Cc1nc(SC(C)C)[nH]c(=O)c1Cc1ccccc1 0%
CCN1CCN(C(=O)CN(C)S(=O)(=O)c2ccc(OC)cc2)CC1 8.07%
CCc1nnc(NS(=O)(=O)c2ccc(NS(=O)(=O)c3ccccc3)cc2)s1 19%
C=CCn1c(N)c(C(=O)OCC(C)C)c2nc3ccccc3nc21 30.8%
CCOc1ccccc1NC(=O)Nc1cc(OC)ccc1OC -9.62%
COc1cccc(N(CC(=O)NC2CCCC2)C(=O)Cn2nnc(-c3ccc(C)cc3)n2)c1 -7.48%
CCSC1=C(C#N)C(=O)n2c1cc1c2CCCC1 11.6%
Cc1cccc(NC(=O)CSC(N)=O)c1C -15.7%
O=C(NCc1cccs1)C1CCN(S(=O)(=O)c2ccc3c(c2)OCCO3)CC1 -14.5%
COC(=O)c1cccc(NC(=O)CSc2nc(C)cc(=O)[nH]2)c1 10.2%
COc1ccccc1-c1c(C)nn2c(C)c(C(C)=O)cnc12 15.8%
CCOc1ccc(Nc2oc(Cc3ccccc3)nc2C#N)cc1 31.9%
O=C(CN1CCN(c2nc(-c3ccccc3)cs2)CC1)NCc1ccc2c(c1)OCO2 50%
Cc1nnc(SCC(=O)NCCOc2ccc(Cl)cc2)n1-c1ccccc1 -1.57%
Oc1c(C(c2ccccn2)N2CCOCC2)ccc2cccnc12 (configuration not stated) 29.8%
Cc1nc2c(c(=O)n1Cc1ccco1)c1nc3ccccc3nc1n2Cc1ccccc1 14.7%
C=CCn1c(CSc2nc3ccccc3s2)nnc1SCC(=O)NCc1ccco1 29.4%
CC(=O)c1sc2nc(SCC(=O)N3CCCCC3)[nH]c(=O)c2c1C 8.81%
Cc1cccc(C(=O)Nc2ccc(CC(=O)O)cc2)c1 -16%
CCCSc1nc2c(c(=O)[nH]c(=O)n2C)n1CCc1ccccc1 5.24%
CC(C)CCNC(=O)CCNS(=O)(=O)c1ccc(Cl)cc1 7.04%
O=C(O)C1CC=CCC1C(=O)NCCc1ccccc1 (configuration not stated) -21.4%
CCC(Oc1ccccc1)C(=O)NCc1cccnc1 (configuration not stated) -6.02%
COc1ccc(N2C(=O)CC(N3CCC(C(N)=O)CC3)C2=O)cc1 (configuration not stated) -10.9%
Cn1c(=O)[nH]c(=O)c2c1nc(NCCCn1ccnc1)n2Cc1cccc(Br)c1 -18.6%
NC(=O)c1ccccc1NC(=O)c1ccccc1F -2.79%
COc1ccccc1Nc1ncnc2c1oc1ccccc12 -1.75%
Cc1ccc2c(c1)c1ncnc(N3CCc4ccccc4C3)c1n2C 21.5%
COc1ccc(OC)c2c(N)c(C#N)c(C(F)(F)C(F)(F)F)nc12 2.98%
CC1(C)Cc2ccccc2-c2nc(CN3CCOCC3)[nH]c(=O)c21 5.57%
Nc1cc(=O)nc(SCc2ccccc2)n1Cc1ccco1 7.07%
CC1(N2CCOCC2)CC2(O)C(=[N+]1[O-])CCc1nonc12 (configuration not stated) -7.92%
Cn1c(=O)c2c(nc(Br)n2CCSc2nc3ccccc3o2)n(C)c1=O 4.61%
CS(=O)(=O)NCc1ccc(C(=O)NCc2ccccc2)cc1 -9.06%
Cc1ncc(CC(=O)n2cc(C(=O)c3cc(Cl)ccc3O)cn2)s1 5.26%
CCCn1c(=NC(C)=O)c(C(=O)OCC)cc2c(=O)n3ccccc3nc21 -3.58%
CCOC(=O)C1CCc2nc3ccccc3c(=O)n21 (configuration not stated) -18.7%
Cc1ccc(Cn2c(C)nc3c(c2=O)c2nc4ccccc4nc2n3Cc2ccco2)cc1 29.2%
O=C(CSc1nnc(-c2ccco2)n1Cc1ccccc1)NC(=O)NCc1ccco1 12.2%
COCc1cc(C)nc(SCC(=O)Nc2cccc(C)c2)c1C#N -0.31%
CCOC(=O)C1=C(C)NC(C)=C(C(=O)OCC)C1C1=COCCO1 5.25%
COCC(C)n1c(SCc2ccc(C(=O)OC)o2)nc2ccccc2c1=O (configuration not stated) 33.1%
COc1ncnc2sc3c(c12)CCCC3 2.48%
CCOCCc1c(O)nc(SCC(=O)NCc2ccco2)[nH]c1=O -0.82%
COc1ccccc1N1CCN(C(=O)c2cc(-c3ccc(Cl)c(Cl)c3)on2)CC1 -3.17%
CCCOC(=O)c1cc2ccccc2oc1=O -13.8%
O=C(CSc1nnc(-c2ccco2)n1CC1CCCO1)c1ccccc1 (configuration not stated) -11.9%
O=C(NCc1ccco1)C1CCCN(S(=O)(=O)c2cccc3nonc23)C1 (configuration not stated) -21.5%
